# Fewer inactive variants are shown than the library holds.
# B1: tRNA (parent)
# chain: GUUCCGUUGGCGUAAUGGUAACGCGUCUCCCUCCUAAGGAGAAGACUGCGGGUUCGAGUCCCGUACGGAACG
# Variants of: B1
# Assay: yeast fitness relative to wild type (ratio to wild type); higher = fitter; tRNA-Arg(CCU), competitive growth, 37 C, YPD
# Procedure, shortened: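 Variants of the tRNA-Arg(CCU) gene, chemically synthesised with a 3% per-site mutation rate at 69 sites, were placed at the native genomic locus in Saccharomyces cerevisiae. The pooled strains were competed in YPD at 37°C for 24 hours in six parallel replicates. Gene amplicons from the start population and from each end population were read by 100-nucleotide paired-end sequencing. Darwinian fitness relative to wild type came from changes in genotype frequencies; genotypes needed ≥ 100 starting reads, and estimates < 0.5 were set to 0.5.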
row,Variant,yeast fitness
1,GUUCCGUUGGCGUAAUGGUAACGCGUCUCCCUCCUAAGGAGAAGACUGCGGGUCCGGGUGCCGUACGGAACG [U54C A57G C60G],0.787
2,GUUCCGUUGGCGUAAUGGUAACGCGUCUCCCUCCUAAGGAGAAGACUGCGGGUACGAGUCCUGUACGGAACG [U54A C62U],0.59
3,GUUCCGUUGGCGUAAUGGUAACGCGUCUCCCUCCUAAGGAGAAGACUGCGGCUUCAAGUCCUGUACGGAACG [G52C G56A C62U],0.653
4,GUUCCGUUGGCGUAAUGGUAACGCGUCUCCCUCCUAAGGAGAAGACUGCGGGAUCGAGUCCCAUACGGAACG [U53A G63A],0.618
5,GUUCCGUUGGCGUAAUGGUAACGCGUCUCCCUCCUAAGGAGAAGACUGCGGGCUCGAGUCCCGUACGGUACG [U53C A69U],0.997
6,GUUCCGUUGGCGUAAUGGUAACGCGUCUCCCUCCUAAGGAGAAGACUGCGGCUUCGAGUCCCAUACGGAACG [G52C G63A],0.642
7,GUUCCGUUGGCGUAAUGGUAACGCGUCUCCCUCCUAAGGAGAAGACUGCGGGUACGAGUCCCGUACGGCACG [U54A A69C],0.658
8,GUUCCGUUGGCGUAAUGGUAACGCGUCUCCCUCCUAAGGAGAAGACUGCGGGAUCGAGUCCCGUGCGGAACG [U53A A65G],0.571
9,GUUCCGUUGGCGUAAUGGUAACGCGUCUCCCUCCUAAGGAGAAGACUGCGGGAUCGAGUCCCGUUCGGAACG [U53A A65U],0.601
10,GUUCCGUUGGCGUAAUGGUAACGCGUCUCCCUCCUAAGGAGAAGACUGCGGGUACGAGUCCCGUAUGGAACG [U54A C66U],0.729
11,GUUCCGUUGGCGUAAUGGUAACGCGUCUCCCUCCUAAGGAGAAGACUGCGGGUACGAGUCCCGUAAGGAACG [U54A C66A],0.528
12,GUUCCGUUGGCGUAAUGGUAACGCGUCUCCCUCCUAAGGAGAAGACUGCGGGAUCGAGUCUCGAACGGAACG [U53A C61U U64A],≤ 0.5
13,GUUCCGUUGGCGUAAUGGUAACGCGUCUCCCUCCUAAGGAGAAGACUGCGGGAUCGAGUCCCGUACCGAACG [U53A G67C],0.664
14,GUUCCGUUGGCGUAAUGGUAACGCGUCUCCCUCCUAAGGAGAAGACUGCGGGAUCGAGUCCCGUACGAAACG [U53A G68A],0.574
15,GUUCCGUUGGCGUAAUGGUAACGCGUCUCCCUCCUAAGGAGAAGACUGCGGCUUCGAGUCCCAUACGGGACG [G52C G63A A69G],≤ 0.5
16,GUUCCGUUGGCGUAAUGGUAACGCGUCUCCCUCCUAAGGAGAAGACUGCGGGAUCAAGUCCCGUACGGAACG [U53A G56A],0.636
17,GUUCCGUUGGCGUAAUGGUAACGCGUCUCCCUCCUAAGGAGAAGACUGCGGGUACGAGUCCCGUUUGGAACG [U54A A65U C66U],≤ 0.5
18,GUUCCGUUGGCGUAAUGGUAACGCGUCUCCCUCCUAAGGAGAAGACUGCGGGCUCGAGUCCCGUUCGGAACG [U53C A65U],0.788
19,GUUCCGUUGGCGUAAUGGUAACGCGUCUCCCUCCUAAGGAGAAGACUGCGGGCUCGAGUCCCGUCCGGAACG [U53C A65C],0.878

row,Variant,yeast fitness
1,GUUCCGUUGGCGUAAUGGUAACGCGUCUCCCUCCUAAGGAGAAGACUGCGGGGUCGUGUCCCGUACGGAACG [U53G A57U],0.626
2,GUUCCGUUGGCGUAAUGGUAACGCGUCUCCCUCCUAAGGAGAAGACUGCGGGGUCGCGUCCCGUACGGAACG [U53G A57C],≤ 0.5
3,GUUCCGUUGGCGUAAUGGUAACGCGUCUCCCUCCUAAGGAGAAGACUGCGGGUACGAGUCCCGCACGGAACG [U54A U64C],0.683
4,GUUCCGUUGGCGUAAUGGUAACGCGUCUCCCUCCUAAGGAGAAGACUGCGGGAUCGAGUCCCGUAAGGAACG [U53A C66A],≤ 0.5
5,GUUCCGUUGGCGUAAUGGUAACGCGUCUCCCUCCUAAGGAGAAGACUGCGGGUACGAGUGCCGUAUGGAACG [U54A C60G C66U],≤ 0.5
6,GUUCCGUUGGCGUAAUGGUAACGCGUCUCCCUCCUAAGGAGAAGACUGCGGGCUCGAGUCGCGUACAGCACG [U53C C61G G67A A69C],0.552
7,GUUCCGUUGGCGUAAUGGUAACGCGUCUCCCUCCUAAGGAGAAGACUGCGGGGUCGACUCCCGUACGGAACG [U53G G58C],0.716
8,GUUCCGUUGGCGUAAUGGUAACGCGUCUCCCUCCUAAGGAGAAGACUGCGGGAUCGUGUCCCGUUCGGAACG [U53A A57U A65U],0.725
9,GUUCCGUUGGCGUAAUGGUAACGCGUCUCCCUCCUAAGGAGAAGACUGCGGGUAGGAGUCCCGUCCGGAACG [U54A C55G A65C],0.627
10,GUUCCGUUGGCGUAAUGGUAACGCGUCUCCCUCCUAAGGAGAAGACUGCGGGGUCCAGUACCGUACGGAACG [U53G G56C C60A],≤ 0.5
11,GUUCCGUUGGCGUAAUGGUAACGCGUCUCCCUCCUAAGGAGAAGACUGCGGCCUCGAGUCCCGUACCGAACG [G52C U53C G67C],≤ 0.5
12,GUUCCGUUGGCGUAAUGGUAACGCGUCUCCCUCCUAAGGAGAAGACUGCGGGCUCGGGUCCCGUAUGGAACG [U53C A57G C66U],≤ 0.5
13,GUUCCGUUGGCGUAAUGGUAACGCGUCUCCCUCCUAAGGAGAAGACUGCGGGUAUGAGUCCCGUACGGAACG [U54A C55U],0.615
14,GUUCCGUUGGCGUAAUGGUAACGCGUCUCCCUCCUAAGGAGAAGACUGCGGCUCCGAGUCCCGUACGGAACG [G52C U54C],0.608
15,GUUCCGUUGGCGUAAUGGUAACGCGUCUCCCUCCUAAGGAGAAGACUGCGGGUACGAGUCCCGUACGGAUCG [U54A A70U],0.768
16,GUUCCGUUGGCGUAAUGGUAACGCGUCUCCCUCCUAAGGAGAAGACUGCGGGUACGAGUCCCGUACGGAGCG [U54A A70G],0.702
17,GUUCCGUUGGCGUAAUGGUAACGCGUCUCCCUCCUAAGGAGAAGACUGCGGCUUCGAGUCCCGUACGCAACG [G52C G68C],0.639
18,GUUCCGUUGGCGUAAUGGUAACGCGUCUCCCUCCUAAGGAGAAGACUGCGGGGUCGAGUCCCGCACGGAACG [U53G U64C],0.669
19,GUUCCGUUGGCGUAAUGGUAACGCGUCUCCCUCCUAAGGAGAAGACUGCGGGAUCCAGUACCGUACGGAGCG [U53A G56C C60A A70G],0.58
